Test [1] addresses T1, Gonadotropin-releasing hormone receptor (Rattus norvegicus) (UniProt P30969).
T1 sequence (whole entry): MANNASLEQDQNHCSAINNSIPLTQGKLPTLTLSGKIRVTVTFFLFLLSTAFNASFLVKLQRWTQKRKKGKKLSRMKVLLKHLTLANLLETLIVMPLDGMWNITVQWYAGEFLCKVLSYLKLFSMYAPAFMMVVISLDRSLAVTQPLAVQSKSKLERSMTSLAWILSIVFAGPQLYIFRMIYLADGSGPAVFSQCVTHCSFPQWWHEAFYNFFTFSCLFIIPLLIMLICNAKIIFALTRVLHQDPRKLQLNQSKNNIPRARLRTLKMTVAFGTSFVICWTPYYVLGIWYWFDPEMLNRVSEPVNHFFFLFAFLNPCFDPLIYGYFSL
Nature of the test: Effect in the anti ovulatory assay (AOA) in rats expressed as no. of rats ovulating/No of rats treated at 2.5 mg; 0/8. Format: functional.

The species named for test [2] is Rattus norvegicus. Nature of the test: Effect in the anti ovulatory assay (AOA) in rats expressed as no. of rats ovulating/No of rats treated at 1.0 mg; 6/6. It counts as functional.
For test [3], the species on record is Rattus norvegicus. Nature of the test: Effect in the anti ovulatory assay (AOA) in rats expressed as no. of rats ovulating/No of rats treated at 0.5 mg; 8/8. It counts as functional.
For test [4], the species on record is Rattus norvegicus. Nature of the test: Effect in the anti ovulatory assay (AOA) in rats expressed as no. of rats ovulating/No of rats treated at 2.5 mg; 0/2. Format: functional.
In test [5] the target is T1, Gonadotropin-releasing hormone receptor (Rattus norvegicus). The experiment in a line: In vitro potency to inhibit GnRH-mediated LH secretion by cultured pituitary cells relative to [Ac-delta-Pro1,DFpa2,DTrp36]GnRH. Format: functional, cell-based. Conditions: Pituitary gland cell. The method, boiled down: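 Dispersed rat pituitary cells in culture; antagonist inhibition of GnRH-stimulated LH secretion. Potency expressed relative to standard antagonist [Ac-Δ3Pro1,D4FPhe2,DTrp3,6]GnRH taken as 1.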

For test [6], the species on record is Rattus norvegicus. The experiment in a line: Effect in the anti ovulatory assay (AOA) in rats expressed as no. of rats ovulating/No of rats treated at 1.0 mg; 4/15. Format: functional.
Test [7] deals with T1, Gonadotropin-releasing hormone receptor (Rattus norvegicus). Nature of the test: Duration of action, measured using castrated male rat assay to inhibit luteinizing hormone release.; fully active at 24 hr but not at 48 hr. It counts as functional.
For test [8], the species on record is Rattus norvegicus. The experiment in a line: Effect in the anti ovulatory assay (AOA) in rats expressed as no. of rats ovulating/No of rats treated at 1.0 mg; 4/6. It counts as functional.
The species entered for test [9] is Rattus norvegicus. Nature of the test: Effect in the anti ovulatory assay (AOA) in rats expressed as no. of rats ovulating/No of rats treated at 2.5 mg; 2/8. Format: functional.
Test [10] is filed under the species Rattus norvegicus. Nature of the test: Effect in the anti ovulatory assay (AOA) in rats expressed as no. of rats ovulating/No of rats treated at 1.0 mg; 9/12. It counts as functional.
For test [11], the species on record is Rattus norvegicus. The experiment in a line: Effect in the anti ovulatory assay (AOA) in rats expressed as no. of rats ovulating/No of rats treated at 0.5 mg; 4/4. It counts as functional.
The species entered for test [12] is Rattus norvegicus. Nature of the test: Effect in the anti ovulatory assay (AOA) in rats expressed as no. of rats ovulating/No of rats treated at 1.0 mg; 11/15. Format: functional.
Test [13] is filed under the species Rattus norvegicus. Nature of the test: Effect in the anti ovulatory assay (AOA) in rats expressed as no. of rats ovulating/No of rats treated at 1.0 mg; 2/9. Format: functional.
Test [14] is filed under the species Rattus norvegicus. The experiment in a line: Effect in the anti ovulatory assay (AOA) in rats expressed as no. of rats ovulating/No of rats treated at 250 mg; 4/4. Format: functional.

Consider `CCCC(=O)Nc1ccc(C[C@H](NC(=O)[C@H](CO)NC(=O)[C@@H](Cc2cccnc2)NC(=O)[C@@H](Cc2ccc(Cl)cc2)NC(=O)[C@@H](Cc2ccc3ccccc3c2)NC(C)=O)C(=O)N[C@H](Cc2ccc(NC(=O)CCC)cc2)C(=O)N[C@@H](CC(C)C)C(=O)N[C@@H](CCCCNC(C)C)C(=O)N2CCC[C@H]2C(=O)N[C@H](C)N)cc1`, for which the figures for the No. of rats ovulated (in test [1]; in the test filed under Rattus norvegicus [2]) were 0 and 6, respectively.
With `CC(=O)N[C@@H](Cc1c[nH]cn1)C(=O)Nc1ccc(C[C@H](NC(=O)[C@H](CO)NC(=O)[C@@H](Cc2cccnc2)NC(=O)[C@@H](Cc2ccc(Cl)cc2)NC(=O)[C@@H](Cc2ccc3ccccc3c2)NC(C)=O)C(=O)N[C@H](Cc2ccc(NC(=O)[C@@H](Cc3c[nH]cn3)NC(C)=O)cc2)C(=O)N[C@@H](CC(C)C)C(=O)N[C@@H](CCCCNC(C)C)C(=O)N2CCC[C@H]2C(=O)N[C@H](C)N)cc1`, the “No. of rats ovulated” value was 8 in the test filed under Rattus norvegicus [3], 0 in the test filed under Rattus norvegicus [4] and 4 in the test listed under Rattus norvegicus [6]. The same molecule had a Relative potency in test [5] of 0.47. For the same molecule, the Duration of action in [7] is 24 h.
For `CC(=O)N[C@@H](CC(N)=O)C(=O)Nc1ccc(C[C@H](NC(=O)[C@H](CO)NC(=O)[C@@H](Cc2cccnc2)NC(=O)[C@@H](Cc2ccc(Cl)cc2)NC(=O)[C@@H](Cc2ccc3ccccc3c2)NC(C)=O)C(=O)N[C@H](Cc2ccc(NC(=O)[C@@H](CC(N)=O)NC(C)=O)cc2)C(=O)N[C@@H](CC(C)C)C(=O)N[C@@H](CCCCNC(C)C)C(=O)N2CCC[C@H]2C(=O)N[C@H](C)N)cc1`, the “No. of rats ovulated” value in the test listed under Rattus norvegicus [8] stood at 4; in the test listed under Rattus norvegicus [9] it was 2.
For `CC(=O)N[C@H](Cc1ccc2ccccc2n1)C(=O)N[C@H](Cc1ccc(Cl)cc1)C(=O)N[C@H](Cc1cccnc1)C(=O)N[C@@H](CO)C(=O)N[C@@H](Cc1ccc(Nc2n[nH]c(N)n2)cc1)C(=O)N[C@H](Cc1ccc(Nc2n[nH]c(N)n2)cc1)C(=O)N[C@@H](CC(C)C)C(=O)N[C@@H](CCCCNC(C)C)C(=O)N1CCC[C@H]1C(=O)N[C@H](C)N`, the “No. of rats ovulated” value in the test filed under Rattus norvegicus [10] is reported as 9.
For `CC(=O)N[C@H](Cc1ccc2ccccc2c1)C(=O)N[C@H](Cc1ccc(Cl)cc1)C(=O)N[C@H](Cc1cccnc1)C(=O)N[C@@H](CO)C(=O)N[C@@H](Cc1ccc(NC(=O)c2n[nH]c(N)n2)cc1)C(=O)N[C@H](Cc1ccc(NC(=O)c2n[nH]c(N)n2)cc1)C(=O)N[C@@H](CC(C)C)C(=O)N[C@@H](CCCCNC(C)C)C(=O)N1CCC[C@H]1C(=O)N[C@H](C)N`, the “No. of rats ovulated” value in the test filed under Rattus norvegicus [11] stood at 4; in the test listed under Rattus norvegicus [12] it was 11. In addition, the Relative potency in [5] worked out at 0.65.
In test [5], `CC(=O)N[C@H](Cc1ccc2ccccc2c1)C(=O)N[C@H](Cc1ccc(Cl)cc1)C(=O)N[C@H](Cc1cccnc1)C(=O)N[C@@H](CO)C(=O)N(C)[C@@H](Cc1ccc(Nc2n[nH]c(N)n2)cc1)C(=O)N[C@H](Cc1ccc(Nc2n[nH]c(N)n2)cc1)C(=O)N[C@@H](CC(C)C)C(=O)N[C@@H](CCCCNC(C)C)C(=O)N1CCC[C@H]1C(=O)N[C@H](C)N` gave a Relative potency of 1.9. Besides, the “No. of rats ovulated” value in the test listed under Rattus norvegicus [13] is recorded as 2. This molecule also showed a Duration of action in [7] of 24 h.
Turning to `CC(=O)N[C@H](Cc1ccc2ccccc2c1)C(=O)N[C@H](Cc1ccc(Cl)cc1)C(=O)N[C@H](Cc1cccnc1)C(=O)N[C@@H](CO)C(=O)N[C@@H](Cc1ccc(NC(=O)Nc2cccc(Cl)c2)cc1)C(=O)N[C@H](Cc1ccc(NC(=O)Nc2cccc(Cl)c2)cc1)C(=O)N[C@@H](CC(C)C)C(=O)N[C@@H](CCCCNC(C)C)C(=O)N1CCC[C@H]1C(=O)N[C@H](C)N`, the “No. of rats ovulated” value in the test filed under Rattus norvegicus [14] was determined as 4.

The record behind these values is ChEMBL document CHEMBL1128434, “Gonadotropin-releasing hormone antagonists: novel members of the azaline B family” (1995).
